From ChEMBL document CHEMBL1921780, “Novel 3-nitro-1H-1,2,4-triazole-based aliphatic and aromatic amines as anti-chagasic agents” (J Med Chem, 2011)

How the values were obtained:
[1] = test system: Trypanosoma cruzi; experiment: Antitrypanosomal activity against amastigotes of Trypanosoma cruzi Tulahuen C4 infected in rat L6 cells after 72 hrs by alamar blue assay; details: Tulahuen C4, L6, 72 h
[2] = Dissociation constant, pKa of the compound; assay type: physicochemical
[3] = Selectivity index, ratio of IC50 for rat L6 cells to IC50 for Trypanosoma brucei rhodesiense STIB 900; assay type: toxicity, cell-based; details: L6 cells versus Trypanosoma brucei rhodesiense STIB 900, read-out: Ratio IC50
Procedure, shortened: (§1)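 Selectivity index is the L6 myoblast IC50 divided by the IC50 for each parasite. L. donovani was tested as axenic amastigotes. Both IC50s came from 96-well dose-response screens fitted by linear regression of sigmoidal curves.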

[4] = Selectivity index, ratio of IC50 for rat L6 cells to IC50 for Trypanosoma cruzi Tulahuen C4; assay type: toxicity, cell-based; details: L6 cells versus Trypanosoma cruzi Tulahuen C4, read-out: Ratio IC50
Procedure, shortened: as §1

[5] = Selectivity index, ratio of IC50 for rat L6 cells to IC50 for Leishmania donovani MHOM-ET-67/L82; assay type: toxicity, cell-based; details: L6 cells versus Leishmania donovani MHOM-ET-67/L82, read-out: Ratio IC50
Procedure, shortened: as §1

[6] = test system: Trypanosoma cruzi; experiment: Ratio of benznidazole IC50 to compound IC50 for Trypanosoma cruzi Tulahuen C4 infected in rat L6 cells after 72 hrs by alamar blue assay; assay type: functional
[7] = test system: Trypanosoma brucei rhodesiense; experiment: Antitrypanosomal activity against blood stream form of Trypanosoma brucei rhodesiense STIB 900 […] after 72 hrs by alamar blue assay; assay type: functional, organism-based; details: STIB 900, 72 h
[8] = test system: Trypanosoma brucei brucei; experiment: Antitrypanosomal activity against blood-stream Trypanosoma brucei brucei after 3 days by alamar blue assay; assay type: functional, organism-based; details: 72 h
Procedure, shortened: (§2)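 Bloodstream-form parasites seeded at 1 × 10^3 per ml in growth medium with a range of nitrotriazole or nifurtimox concentrations, no tetracycline. Incubated 3 days at 37 °C, then Alamar blue added for a further 16 h. IC50 taken from culture cell density.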

[9] = test system: Leishmania donovani; experiment: Antileishmanial activity against Leishmania donovani MHOM-ET-67/L82 axenic amastigotes after 72 hrs by alamar blue assay; details: MHOM-ET-67/L82, 72 h
[10] = test system: L6; experiment: Cytotoxicity against rat L6 cells after 72 hrs by alamar blue assay; assay type: cell-based; details: L6, 72 h
Procedure, shortened: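 Run in 96-well plates with a compound dose series. T. cruzi was tested as amastigotes inside infected L6 rat skeletal myoblasts. Uninfected L6 cells were used for cytotoxicity. IC50 was obtained by linear regression from sigmoidal dose–inhibition curves.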

[11] = test system: Trypanosoma brucei brucei; experiment: Antitrypanosomal activity against blood-stream Trypanosoma brucei brucei expressing type 1 nitroreductase after 3 days by alamar blue assay in absence of tetracycline; assay type: functional, organism-based; details: 72 h
Procedure, shortened: as §2

[12] = test system: Trypanosoma brucei brucei; experiment: Antitrypanosomal activity against tetracycline-induced blood-stream Trypanosoma brucei brucei overexpressing type 1 nitroreductase after 3 days by alamar blue assay; assay type: functional, organism-based; details: 72 h
Procedure, shortened: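 Bloodstream-form parasites carrying inducible TbNTR, with expression induced by tetracycline (1 μg/mL). Seeded at 1 × 10^3 per ml with a range of nitrotriazole or nifurtimox concentrations. Incubated 3 days at 37 °C, then Alamar blue added for 16 h. IC50 taken from cell density.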

[13] = test system: Trypanosoma brucei brucei; experiment: Ratio of IC50 for blood-stream Trypanosoma brucei brucei expressing type 1 nitroreductase in the absence of tetracycline to IC50 for tetracycline-induced blood-stream Trypanosoma brucei brucei overexpressing type 1 nitroreductase; assay type: functional
Procedure, shortened: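 Each culture seeded at 1 × 10^3 per ml, given compound for 3 days at 37 °C, then Alamar blue added for 16 h. IC50 taken from cell density, and the ratio is uninduced over induced.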

Structure (SMILES) | IC50 [1] | pKa [2] | IC50 [7] | selectivity ratio [3] | selectivity ratio [4] | selectivity ratio [5] | Ratio IC50 [6] | IC50 [8] | IC50 [9] | IC50 [10] | IC50 [11] | IC50 [12] | Ratio IC50 [13]
Cl.O=[N+]([O-])c1nccn1CCCNc1nc(-c2ccccc2)nc2ccccc12 | 1.97 µM | 5.06 | 3.92 µM | 22 | 45 | 9 | 0.7 | 7.47 µM | 10.1 µM | 87.8 µM | 7.58 µM | 0.95 µM | 8
Cl.O=[N+]([O-])c1ncn(CCCCNc2ccnc3cc(Cl)ccc23)n1 | 0.14 µM | 7.31 | 0.193 µM | 708 | 976 | 2 | 9.6 | 0.17 µM | 64.5 µM | 137 µM | 0.44 µM | 0.1 µM | 4
Cl.O=[N+]([O-])c1ncn(CCCN(Cc2ccc3cc(Br)ccc3n2)Cc2ccc3cc(Br)ccc3n2)n1 | 0.32 µM | 6.87 | 0.463 µM | 99 | 144 | 5 | 4.2 | – | 9.33 µM | 46 µM | – | – | –
Cl.O=[N+]([O-])c1ncn(CCCN(Cc2ccc(C(F)(F)F)cc2)Cc2ccc(C(F)(F)F)cc2)n1 | 0.145 µM | 8.79 | 0.271 µM | 339 | 634 | 264 | 9.3 | 0.21 µM | 0.348 µM | 91.9 µM | 0.2 µM | 0.1 µM | 2
CC1CS(=O)(=O)CCN1/N=C/c1ccc([N+](=O)[O-])o1 (stereo not drawn) [NIFURTIMOX] | – | – | – | – | – | – | – | – | – | – | 1.71 µM | 0.13 µM | 13
Cl.O=[N+]([O-])c1ncn(CCCNc2ccnc3cccnc23)n1 | 1.03 µM | 6.81 | 2.22 µM | 60 | 129 | 1 | 1.3 | > 10 µM | 182 µM | 133 µM | – | – | –
Cl.O=[N+]([O-])c1ncn(CCCCNc2nc(-c3ccccc3)nc3ccccc23)n1 | 1.74 µM | 5.06 | 0.562 µM | 137 | 44 | 9 | 0.8 | – | 8.69 µM | 77 µM | – | – | –

Further lines, with some results ahead:

IC50 [1] | pKa [2] | IC50 [7] | Structure (SMILES) | selectivity ratio [3] | selectivity ratio [4] | selectivity ratio [5] | Ratio IC50 [6] | IC50 [8] | IC50 [9] | IC50 [10] | IC50 [11] | IC50 [12] | Ratio IC50 [13]
0.412 µM | 8.52 | 1.2 µM | Cl.Cl.O=[N+]([O-])c1ncn(CCCCN2CCN(Cc3ccc(C(F)(F)F)cc3)CC2)n1 | 99 | 287 | 3 | 3.3 | > 10 µM | 44.5 µM | 118 µM | – | – | –
0.32 µM | 9.65 | 3.61 µM | Cl.O=[N+]([O-])c1ncn(CCCNCc2ccc(C(F)(F)F)cc2)n1 | 34 | 383 | 1 | 4.2 | – | 159 µM | 122 µM | – | – | –
0.305 µM | 7.53 | 0.117 µM | Cl.O=[N+]([O-])c1ncn(CCCCNc2ccnc3cc(C(F)(F)F)ccc23)n1 | 973 | 373 | 1 | 4.4 | – | 137 µM | 114 µM | – | – | –
0.34 µM | 8.33 | 1.38 µM | Cl.Cl.O=[N+]([O-])c1ncn(CCCN2CCN(Cc3ccc(C(F)(F)F)cc3)CC2)n1 | > 140 | > 562 | > 3 | 4 | > 10 µM | 58.1 µM | > 191 µM | – | – | –
